Assay outcomes as filed in PubChem.
Sampled rows, rich in hits. Any-hit rate of the full collection: about 3.1%.
hERG protect = shields human hERG channel from block by proarrhythmic agents; CHO-hERG, FluxOR thallium flux, dofetilide IC70 present; activation (rescue from dofetilide block), less the hit threshold, % at 10 µM; hit rate 0.51% among 310,000; AID 1511;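 active means activation above the mean of controls blocked by dofetilide plus 5 SD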;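 further: thallium influx through hERG after potassium depolarization seen as dye fluorescence rise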
KCNK9 inh = inhibitors of human KCNK9 two-pore domain potassium channel. B-score at 10 µM. hit rate 1.2% among 310,000. Q9NPC2. HEK293 KCNK9, FluxOR thallium flux fluorescence; hits give low values;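 active means ratio B-score over 3 SD below the library mean, with starting fluorescence within 5 SD of its mean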;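 further: negative B-score means less thallium flux so channel inhibition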
KCNQ1 block = blocks the human KCNQ1 potassium channel. P51787. CHO-K1 KCNQ1, FluxOR thallium flux fluorescence; hits give high values. B-score at 10 µM. hit rate 1.3% among 310,000. AID 2642;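 active means compounds whose thallium flux B-score, printed positive for inhibition, exceeds three library SD while starting fluorescence stays within three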;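 further: channel opened by potassium depolarization with thallium stimulus after 20 min compound exposure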
Target sequence (P51787 whole entry, looked up): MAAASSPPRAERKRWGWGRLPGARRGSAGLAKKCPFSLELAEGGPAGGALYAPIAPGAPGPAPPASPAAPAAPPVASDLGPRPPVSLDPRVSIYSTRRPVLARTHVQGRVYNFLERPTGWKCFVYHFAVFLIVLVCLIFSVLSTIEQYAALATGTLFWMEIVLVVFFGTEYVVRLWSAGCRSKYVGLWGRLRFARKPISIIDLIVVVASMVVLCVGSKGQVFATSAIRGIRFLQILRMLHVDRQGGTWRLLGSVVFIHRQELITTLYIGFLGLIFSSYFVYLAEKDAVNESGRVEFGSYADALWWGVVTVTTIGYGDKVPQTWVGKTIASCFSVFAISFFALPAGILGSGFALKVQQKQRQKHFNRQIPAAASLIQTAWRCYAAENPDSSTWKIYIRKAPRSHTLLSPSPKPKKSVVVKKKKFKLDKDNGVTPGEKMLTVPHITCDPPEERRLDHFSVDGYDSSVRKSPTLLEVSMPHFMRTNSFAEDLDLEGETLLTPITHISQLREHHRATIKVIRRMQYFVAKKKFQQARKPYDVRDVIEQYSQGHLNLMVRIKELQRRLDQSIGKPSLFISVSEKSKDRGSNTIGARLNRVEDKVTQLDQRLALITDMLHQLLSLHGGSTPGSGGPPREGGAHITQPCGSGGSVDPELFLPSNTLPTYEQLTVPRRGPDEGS
KCNK3 inh = human KCNK3 channel inhibition, primary screen; B-score at 10 µM; CHO-KCNK3 thallium flux, FluxOR fluorescence; hits give low values; O14649; hit rate 0.84% among 340,000;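 active means B-score under library mean minus 4 SD, starting fluorescence ratio at most library mean plus 5 SD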;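 further: more negative B-score means stronger inhibition of thallium flux through KCNK3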
KCNQ1 act = potentiators or activators of human KCNQ1 potassium channel. P51787. CHO-K1 KCNQ1, thallium flux FluxOR fluorescence; hits give high values. B-score at 10 µM. hit rate 0.35% among 310,000;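 active means fluorescence ratio B-score, a plate-corrected score, at least three library SD, with initial intensity B-score within 5 SD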
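System: CHO-K1 cells stably expressing KCNQ1 / Medium: assay buffer for compound exposure, DMSO matched across wells / Reagent: thallium- and potassium-containing depolarizing buffer / Compound: one concentration, matched DMSO / Incubation: 20 min compound pretreatment at room temperature / Measured by: kinetic FluxOR fluorescence, 10 s baseline plus 110 s post-stimulus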
KCNK9 block conf = confirmation of human KCNK9 potassium channel inhibitors; shares compounds with KCNK9 inh; HEK293 KCNK9 cells, FluxOR thallium flux fluorescence; inhibition, % at 10 µM; hit rate 43% among 4,900;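 active means thallium signal inhibited by more than 5 SD of the compound-free buffer control wells, on both duplicate plates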;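 further: 0% = assay buffer control wells without compound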
Kir2-1 spec = tests whether KCNK9 modulators also affect mouse Kir2.1; shares compounds with KCNK9 inh; Kir2.1 cells, FluxOR thallium flux fluorescence; inhibition, % at 10 µM; hit rate 4% among 4,900; AID 492993;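 active means thallium signal drop more than 5 SD beyond the mean of the no-compound control wells, seen in both duplicate plates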;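 further: signal is fluorescence rise after thallium addition divided by baseline fluorescence; plate controls were assay buffer only for no effect and full block by chlorpromazine control for full effect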
KCNK9 uninduced = second check of KCNK9 modulator effects in non-induced HEK293 cells. shares compounds with KCNK9 inh. hit rate 40% among 4,900. FluxOR thallium flux. inhibition, % at 10 µM;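 active means thallium signal drop beyond 5 SD of the untreated control mean, on both duplicate plates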;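 further: plate controls were buffer only IC0 wells for no effect and SID17386958 at its maximal inhibitory level for full effect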
Numbers without * were called inactive.

Results for CCOC(=O)c1c(NC(=O)CSc2nnc(C)c(=O)[nH]2)sc(C)c1-c1ccc(C)cc1 ?
hERG protect: -15; KCNK9 inh: inactive; KCNQ1 block: inactive; KCNK3 inh: inactive; KCNQ1 act: inactive; KCNK9 block conf: inactive; Kir2-1 spec: inactive; KCNK9 uninduced: inactive

What do the screens show for `CCOc1ccc(S(=O)(=O)NCCC(=O)NC2CCCCC2)cc1`?
hERG protect: -9; KCNK9 inh: inactive; KCNQ1 block: inactive; KCNK3 inh: inactive; KCNQ1 act: inactive

How did CC1CCC(NS(=O)(=O)c2ccc(N3CCCC3=O)cc2)CC1 (centres undefined) do in these assays?
hERG protect: -7; KCNK9 inh: inactive; KCNQ1 block: inactive; KCNK3 inh: inactive; KCNQ1 act: inactive

Results for CC(C)S(=O)(=O)c1nsc2nc(=O)c(/C=C3\C=Nc4ccccc43)c(N)n12 ?
hERG protect: -22; KCNK9 inh: inactive; KCNQ1 block: inactive; KCNK3 inh: inactive; KCNQ1 act: inactive; KCNK9 block conf: inactive; Kir2-1 spec: inactive; KCNK9 uninduced: inactive

How did CC(C)C(=O)N1CCN(c2ccccc2NC(=O)c2cccc3ccccc23)CC1 do in these assays?
hERG protect: 1; KCNK9 inh: inactive; KCNQ1 block: inactive; KCNK3 inh: inactive; KCNQ1 act: inactive

What do the screens show for `Cc1ccc(-c2csc(NC(=O)CN3CCOCC3)n2)cc1`?
hERG protect: -6; KCNK9 inh: inactive; KCNQ1 block: inactive; KCNK3 inh: inactive; KCNQ1 act: inactive

What do the screens show for `CC1CN(S(=O)(=O)c2ccc(C(=O)Nc3nnc(-c4ccc5c(c4)CCCC5)o3)cc2)CC(C)O1` (centres undefined)?
hERG protect: -9; KCNK9 inh: inactive; KCNQ1 block: inactive; KCNK3 inh: inactive; KCNQ1 act: inactive; KCNK9 block conf: inactive; Kir2-1 spec: inactive; KCNK9 uninduced: inactive

What do the screens show for `Cn1ccnc1SCC(=O)n1c2c(c3ccccc31)CCCC2`?
hERG protect: -5; KCNK9 inh: inactive; KCNQ1 block: inactive; KCNK3 inh: inactive; KCNQ1 act: inactive; KCNK9 block conf: inactive; Kir2-1 spec: inactive; KCNK9 uninduced: inactive

How did C=C(C)COc1ccc2c(C)c(CCC(=O)N3C[C@H]4C[C@@H](C3)c3cccc(=O)n3C4)c(=O)oc2c1 do in these assays?
hERG protect: -4; KCNK9 inh: inactive; KCNQ1 block: inactive; KCNK3 inh: inactive; KCNQ1 act: inactive

Results for CNC[C@H](CC1CCCCC1)NC[C@H](Cc1ccccc1)NCCC12CC3CC(CC(C3)C1)C2 ?
hERG protect: -3; KCNK9 inh: -10*; KCNQ1 block: inactive; KCNK3 inh: inactive; KCNQ1 act: inactive; KCNK9 block conf: 62%*; Kir2-1 spec: 80%*; KCNK9 uninduced: 26%*

Results for CCCn1cnc2scc(-c3ccc(C)c(C)c3)c2c1=O ?
hERG protect: -8; KCNK9 inh: inactive; KCNQ1 block: inactive; KCNK3 inh: inactive; KCNQ1 act: inactive; KCNK9 block conf: inactive; Kir2-1 spec: inactive; KCNK9 uninduced: inactive

Results for O=[N+]([O-])c1ccc(N/N=C2\CC3CC=CC23)cc1 (centres undefined) ?
hERG protect: -28; KCNK9 inh: inactive; KCNQ1 block: inactive; KCNK3 inh: inactive; KCNQ1 act: inactive

How did COc1cccc(CN2CCSCC2)c1OC do in these assays?
hERG protect: 4; KCNK9 inh: inactive; KCNQ1 block: inactive; KCNK3 inh: inactive; KCNQ1 act: inactive

What do the screens show for `O/N=C/c1cc(Br)ccc1OCc1cccc(F)c1`?
hERG protect: -8; KCNK9 inh: -8.9*; KCNQ1 block: inactive; KCNK3 inh: inactive; KCNQ1 act: inactive; KCNK9 block conf: 46%*; Kir2-1 spec: inactive; KCNK9 uninduced: 34%*

How did Cc1cc(C)cc(NC(=O)c2cccn2-c2ncc(C(F)(F)F)cc2Cl)c1 do in these assays?
hERG protect: -8; KCNK9 inh: inactive; KCNQ1 block: inactive; KCNK3 inh: inactive; KCNQ1 act: inactive; KCNK9 block conf: inactive; Kir2-1 spec: inactive; KCNK9 uninduced: inactive

How did Cn1c(=O)[nH]c(=O)c2c1nc(Br)n2Cc1ccccc1F do in these assays?
hERG protect: -2; KCNK9 inh: inactive; KCNQ1 block: inactive; KCNK3 inh: inactive; KCNQ1 act: inactive; KCNK9 block conf: inactive; Kir2-1 spec: inactive; KCNK9 uninduced: inactive

How did O=C1c2cccc3cccc(c23)N1Cc1ccc(F)cc1 do in these assays?
hERG protect: -15; KCNK9 inh: inactive; KCNQ1 block: inactive; KCNK3 inh: inactive; KCNQ1 act: inactive

What do the screens show for `CCC(CC)c1nnc(NC(=O)CSCC(=O)Nc2cc(C)on2)s1`?
hERG protect: -10; KCNK9 inh: inactive; KCNQ1 block: inactive; KCNK3 inh: inactive; KCNQ1 act: inactive

Results for O=C(N/N=C/C1=C(N2CCOCC2)C(=C\c2ccccc2)/CC1)Nc1ccccc1 ?
hERG protect: -5; KCNK9 inh: inactive; KCNQ1 block: inactive; KCNK3 inh: inactive; KCNQ1 act: inactive

What do the screens show for `Cc1ccc(S(=O)(=O)N2CCN(C(=O)CC(C)n3nc(C)c(Cl)c3C)CC2)cc1` (centres undefined)?
hERG protect: -4; KCNK9 inh: inactive; KCNQ1 block: inactive; KCNK3 inh: inactive; KCNQ1 act: inactive

How did CSCCC(NS(=O)(=O)c1ccc(C)cc1)C(=O)N1CCN(C(c2ccccc2)c2ccccc2)CC1 (centres undefined) do in these assays?
hERG protect: -14; KCNK9 inh: -9.4*; KCNQ1 block: inactive; KCNK3 inh: inactive; KCNQ1 act: inactive; KCNK9 block conf: 35%*; Kir2-1 spec: inactive; KCNK9 uninduced: 32%*

What do the screens show for `Cc1ccc(C)c(S(=O)(=O)NCC(c2ccco2)N2CCc3ccccc3C2)c1` (centres undefined)?
hERG protect: -8; KCNK9 inh: -11*; KCNQ1 block: inactive; KCNK3 inh: inactive; KCNQ1 act: inactive; KCNK9 block conf: 48%*; Kir2-1 spec: inactive; KCNK9 uninduced: 41%*

What do the screens show for `CC1CN(c2oc(COc3ccc(Cl)cc3Cl)nc2C#N)CC(C)O1` (centres undefined)?
hERG protect: -1; KCNK9 inh: inactive; KCNQ1 block: inactive; KCNK3 inh: inactive; KCNQ1 act: inactive; KCNK9 block conf: inactive; Kir2-1 spec: inactive; KCNK9 uninduced: inactive

What do the screens show for `Cc1ccc(Cn2c(SCC(=O)N/N=C/c3ccc(C)o3)nc3ccccc32)cc1`?
hERG protect: -15; KCNK9 inh: -21*; KCNQ1 block: inactive; KCNK3 inh: inactive; KCNQ1 act: inactive; KCNK9 block conf: 55%*; Kir2-1 spec: inactive; KCNK9 uninduced: 41%*

Results for O=C(COC(=O)c1cnccn1)N=c1sccn1Cc1ccccc1Cl ?
hERG protect: -14; KCNK9 inh: inactive; KCNQ1 block: inactive; KCNK3 inh: inactive; KCNQ1 act: inactive
